ERAP1 HTS inh – human ERAP1 aminopeptidase inhibitors, primary screen, biochemical, single point, plate reader | 340,000 compounds, 0.15% hits | inhibition, % at 10.7 µM | AID 652197, 2013 | recombinant ERAP1, Leu-AMC fluorescence, 60 min;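 active = mean replicate inhibition of at least 30%, or all replicates individually reaching that 30% level; inactive = mean below 30% and not every replicate reaching it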;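 note: 0% = neutral control wells and 100% = L-leucinethiol positive control wells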
Ecoli rRNA inh – reduced GFP signal of wild-type E. coli, primary screen, bacterial rRNA inhibitor project, GFP/RFP fluorescence, OD600, single point; E. coli WT GFP vs humanized-ribosome RFP mutants, 24 h; hits give low values; DMSO median 0, no signal -100; GFP signal change (wild-type ribosome), % (concentration not given with the values); 350,000 compounds, 1.6% hits; AID 720706, 2013;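 active = significant combined selectivity score with lowered wild-type GFP, culture density cut under 30%, mutant RFP and density less affected; inactive = any of these conditions unmet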
S100A4 inh HTS – inhibitors of S100A4-myosin IIA peptide binding, primary screen, biochemical, fluorescence polarization, TAMRA-MyoIIA peptide | AID 652163, 2013 | inhibition, % at 10.7 µM | 360,000 compounds, 0.14% hits;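 active = mean inhibition of at least 70% across replicates, with every replicate also reaching that level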
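Material: S100A4 monomer protein | Medium: HEPES pH 7.2 with CaCl2, KCl, NaCl, DTT, Triton | Reagent: Labelled myosin peptide probe, 5 nM | Doses: One dose per compound | Times: 5 min incubation before reading | Benchmarks: Neutral control DMSO, positive control TFP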
Casp6 inh – human caspase-6 inhibitors, primary screen, biochemical, VEID-R110 fluorescence, single point, set 2 | purified caspase-6, Z-VEID-R110 cleavage fluorescence | inhibition, % at 12.5 µM | 350,000 compounds, 0.53% hits | AID 686996, 2013;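 active = mean inhibition across replicates at least about 35%, with every replicate also reaching that limit, limit read from the data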;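 note: 0% = median of neutral control wells and 100% = no fluorescence left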
ARNT-TACC3 inh – disruptors of ARNT/TACC3 protein interaction, primary screen, biochemical, AlphaScreen, single concentration | 390,000 compounds, 0.66% hits | AlphaScreen His-ARNT PAS-B/GST-TACC3 binding, luminescence; TACC3 fragment carries E629A point mutation | inhibition, % at 9.99 µM;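 active = mean inhibition of replicates at least 50% and at least half of replicates each reaching 50%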;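 note: 0% = complete ARNT plus TACC3 wells and 100% = ARNT alone without TACC3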
PGC1a acetyl inh – inhibitors of PGC1a acetylation signal, primary screen, cell-based, U2OS, AlphaScreen, inhibitor mode. AlphaScreen anti-acetyl-lysine; with virally co-expressed GCN5 acetyltransferase. inhibition, % at 15.6 µM. 350,000 compounds, 0.17% hits;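 active = every replicate shows inhibition of at least 40%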;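 note: 0% = neutral control wells and 100% = positive control wells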
The depositor's hits bear a star; · = no result shown. An excerpt weighted towards active compounds, which were near 2.4% of everything screened.

SMILES	ERAP1 HTS inh	Ecoli rRNA inh	S100A4 inh HTS	Casp6 inh	ARNT-TACC3 inh	PGC1a acetyl inh
COc1ccccc1NC(=O)N1CCCCN2[C@H](C1)[C@@H](c1ccc(C#CC3CC3)cc1)[C@@H]2CO	-1	·	81*	2	·	·
CCOC(=O)C1CCCN(Cc2nc(N)nc(Nc3ccc(OC)cc3)n2)C1 (stereo not drawn)	·	·	·	·	31*	1
CCCC#Cc1ccc([C@H]2[C@H](CO)N3C(=O)CN(S(=O)(=O)Cc4ccccc4)C[C@@H]23)cc1	3	3	2	1	·	-8
COc1cccc(-c2coc3c(C)c4oc(=O)c(CCC(=O)O)c(C)c4cc23)c1	9	-40	-1	8	62*	1
C[C@@H]1CN([C@H](C)CO)C(=O)c2cc(NC(=O)c3ccncc3)ccc2O[C@H]1CN(C)C(=O)Nc1ccccc1	2	2	-3	3	-19	6
C[C@H]1CN([C@@H](C)CO)C(=O)c2cc(NC(=O)NC3CCCCC3)ccc2O[C@@H]1CN(C)Cc1ccc(C(F)(F)F)cc1	-1	-1	8	-2	-2	-5
CN1/C(=C/C(=O)c2nc(S(C)(=O)=O)ncc2Cl)C(C)(C)c2ccccc21	·	·	·	·	10	83*
COCCNCC(=O)Nc1ccc(C)c(S(=O)(=O)N2CCCCC2)c1	2	3	0	-3	2	·
C[n+]1c(-c2ccccc2)cc2c(=Cc3ccccc3)c3ccccc3n21	4	-43	-50	53*	24	·
Cc1noc(C)c1S(=O)(=O)Nc1ccc2c(c1)C(=O)N([C@@H](C)CO)C[C@@H](C)[C@@H](CN(C)C(=O)Nc1ccc(F)cc1)OCCCC[C@@H](C)O2	2	1	-1	1	4	1
CC1(C)Cc2c(sc3ncnc(NNC(=S)NCc4ccccc4)c23)CO1	4	-34*	4	3	·	·
COc1ccc(C(=O)N/N=C/c2cccc3cccnc23)cc1	·	·	·	·	88*	1
CCOc1ccc(NC2=CC(=O)C(=O)c3ccccc32)cc1	-6	-35	-1	1	39	·
CCCN1[C@@H]2Cn3c(ccc(-c4ccccc4)c3=O)[C@H]1[C@@H](C(=O)N1CCCCC1)[C@@H]2CO	0	1	5	0	6	·
O=C(CSc1nnnn1-c1ccccc1)CSc1nnnn1-c1ccccc1	8	-28*	17	8	-4	13
O=C(c1ccc(F)cc1)N1CCOC(c2nc(-c3ccc(F)cc3)no2)C1 (stereo not drawn)	-3	-25*	-19	-1	·	-1
CO[C@H]1CN(C)C(=O)c2ccc(NC(=O)C3CC3)cc2OC[C@@H](C)N(Cc2nccs2)C[C@H]1C	-2	-4	8	3	-7	·
C[C@H](CO)N1C[C@H](C)[C@H](CN(C)C(=O)C2CCOCC2)Oc2cc(C#Cc3ccncc3)ccc2S1(=O)=O	3	2	-5	6	11	19
CC(CCCN(C)C)C(Cc1ccccc1)c1ccccc1 (stereo not drawn)	0	-47*	-17	-1	·	5
C/C=C/c1ccc([C@H]2[C@@H](CO)N(CC3CC3)[C@@H]2CN(C(C)=O)C(C)C)cc1	-5	2	2	-1	·	·
Cc1ccc(/C=C2\CCC(C3CCCC3)C2=O)cc1 (stereo not drawn)	·	·	·	·	-3	·
O=C(COc1ccc(Cl)cc1Br)OCC(=O)c1ccc[nH]1	0	·	-3	38*	-2	1
O=C(O)c1ccc(NS(=O)(=O)c2cccc3cccnc23)cc1	-2	8	9	0	-8	-3
C[C@@H]1CN([C@@H](C)CO)C(=O)c2cc(NS(=O)(=O)c3ccc(F)cc3)ccc2O[C@@H](C)CCCCO[C@@H]1CN(C)C(=O)CCC(F)(F)F	5	-3	-4	2	7	15
CC1=NN(c2ccccc2)C(=O)/C1=C/c1cccs1	·	·	·	·	-19	·
SMILES	ERAP1 HTS inh	Ecoli rRNA inh	S100A4 inh HTS	Casp6 inh	ARNT-TACC3 inh	PGC1a acetyl inh
O=C1NC[C@@H](CCCCN2CCN(CCc3ccc(O)cc3)C(=O)C2=O)N(CCc2ccc(O)cc2)C1=O	8	6	-1	40*	·	·
CCOC(=O)c1c(NC(C)=O)sc(/C(C)=N/Nc2ccc(C(=O)O)cc2)c1C	-7	-17*	24	1	8	8
COc1cc(C(=O)Oc2c(CN3CCOCC3)cc(Cl)c3cccnc23)cc(OC)c1OC	·	·	·	·	70*	13
COc1cccc(CN(Cc2cccnc2)S(=O)(=O)c2ccc(-n3cnnn3)c(C)c2)c1	-4	-25*	-3	6	31	-3
CCN1CCN(C(=O)c2ccc(CS(=O)(=O)Cc3ccccc3Cl)o2)CC1	-3	7	-3	63*	·	5
O=C(Cc1ccc(NC(=O)C2CCCN(C(=O)CCc3ccccc3)C2)cc1)Nc1cccc(C(=O)N2CCCC2)c1 (stereo not drawn)	-5	-15*	-8	·	-2	-8
C[C@@H]1CN([C@H](C)CO)C(=O)c2cc(NC(=O)C3CCCCC3)ccc2O[C@@H](C)CCCCO[C@@H]1CN(C)S(=O)(=O)c1ccccc1	4	0	-3	2	0	4
O=C(O)c1cc(-c2cccs2)nn1-c1ccccc1	-2	-10	2	-2	-1	8
Cc1[nH]c2c(ccc3cccnc32)c1C	1	10	-4	0	28	12
CCc1cc(C(=O)c2ccc(OC)cc2)c(NC(=O)CCC(=O)O)s1	3	-42*	-6	-2	·	-6
COc1ccc(/C=N/NC(=O)c2cccnc2)cc1CN1CCCc2ccccc21	5	-28*	0	0	14	·
C[C@@H]1CN([C@@H](C)CO)C(=O)c2cc(NS(=O)(=O)c3ccccc3)ccc2O[C@@H](C)CCCCO[C@@H]1CN(C)S(=O)(=O)c1ccccc1	-2	-4	-17	-2	3	3
Cc1cc(S(=O)(=O)NC(C)C)ccc1OCC(=O)Nc1ccc2c(c1)OCCO2	4	-11	4	2	26	110*
COc1ccc(S(=O)(=O)N(C)C[C@@H]2Oc3ccc(NC(=O)Nc4ccc(F)cc4)cc3C(=O)N([C@@H](C)CO)C[C@@H]2C)cc1	2	-2	9	4	-2	-17
Fc1ccc(/C=N/N2CCCCC2)c(F)c1	0	17	-4	-1	-5	66*
C[C@@H]1CN([C@H](C)CO)S(=O)(=O)c2ccc(-c3cccc(F)c3)cc2O[C@H]1CN(C)S(C)(=O)=O	3	-8	-7	0	13	-7
O=C1[C@H]2[C@@H](c3ccccc3)N[C@]3(CCCN(CC4CCCCC4)C3=O)[C@H]2C(=O)N1Cc1ccccc1	-1	·	6	41*	·	5
CCOC(=O)CC1(C)OCC(C[N+]2(C)CCCCC2)O1 (stereo not drawn)	96*	30	1	-9	-3	·
Oc1ccccc1C=NCCN1CCN(CCN=Cc2ccccc2O)C1c1ccccc1O (stereo not drawn)	1	9	0	-343	71*	9
Cc1noc(C)c1NC(=O)N(C)C[C@H]1Oc2c(NC(=O)CCCCCC(=O)Nc3ccccc3N)cccc2C(=O)N([C@@H](C)CO)C[C@H]1C	3	3	76*	-2	·	-6
